Assay results as given in ChEMBL document CHEMBL1125189, “Relaxant activity of 6-cyano-2,2-dimethyl-2H-1-benzopyran-4-carboxamides and -thiocarboxamides and their analogues in guinea pig trachealis” (J Med Chem, 1991).

Assays:
Cavia porcellus [1] = species on record: Cavia porcellus; test: Inhibition of spontaneous tone in guinea pig tracheal spirals; type: functional, Trachea
Summary of the method: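 Guinea pig tracheal spiral strips held isometrically in oxygenated Krebs solution. Intrinsic activity is the ratio of maximum relaxation to the isoprenaline maximum, given as an arithmetic mean.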

Cavia porcellus [2] = species on record: Cavia porcellus; test: Evaluated by measuring inhibition of spontaneous tone in guinea pig tracheal spirals; type: functional, Trachea
Summary of the method: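 Guinea pig tracheal spiral strips held isometrically in oxygenated Krebs solution. […] It is generally a geometric mean of ≥3 determinations, except where IC50 >15 μM. Intrinsic activity is the ratio of maximum relaxation to the isoprenaline maximum, given as an arithmetic mean.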

Cavia porcellus [3] = test: Inhibition of Histamine-induced bronchospasm was measured by measuring % prolongation of collapse time of guinea pig at different intervals of time at a peroral dose of 20 mg/kg (time between dose and challenge 60 min); type: functional; details: route oral
Summary of the method: (§1)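 Male guinea pigs (400-460 g) were dosed orally with compound or vehicle and placed in a ca. 8-L chamber. At set times after dosing they were challenged for 4 min with aerosol from 5 mM histamine diphosphate, generated over 20 s by ultrasonic nebulizer. Time from aerosol to collapse was recorded. Data are means ± SE.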

Cavia porcellus [4] = test: Inhibition of Histamine-induced bronchospasm was measured by measuring % prolongation of collapse time of guinea pig at different intervals of time at a peroral dose of 10 mg/kg (time between dose and challenge 15 min); type: functional; details: route oral; summary of the method: as §1
Cavia porcellus [5] = test: Inhibition of Histamine-induced bronchospasm was measured by measuring % prolongation of collapse time of guinea pig at different intervals of time at a peroral dose of 10 mg/kg (time between dose and challenge 60 min); type: functional; details: route oral; summary of the method: as §1
Cavia porcellus [6] = species on record: Cavia porcellus; test: Inhibition of Histamine-induced bronchospasm was measured by measuring % prolongation of collapse time of guinea pig; type: functional; summary of the method: as §1
Cavia porcellus [7] = test: Inhibition of Histamine-induced bronchospasm was measured by measuring % prolongation of collapse time of guinea pig at different intervals of time at a peroral dose of 5 mg/kg (time between dose and challenge 60 min); type: functional; details: route oral; summary of the method: as §1
Cavia porcellus [8] = test: Inhibition of Histamine-induced bronchospasm was measured by measuring % prolongation of collapse time of guinea pig at different intervals of time at a peroral dose of 20 mg/kg (time between dose and challenge 90 min); type: functional; details: route oral; summary of the method: as §1
Cavia porcellus [9] = test: Inhibition of Histamine-induced bronchospasm was measured by measuring % prolongation of collapse time of guinea pig at different intervals of time at a peroral dose of 20 mg/kg (time between dose and challenge 30 min); type: functional; details: route oral; summary of the method: as §1
Cavia porcellus [10] = test: Inhibition of Histamine-induced bronchospasm was measured by measuring % prolongation of collapse time of guinea pig at different intervals of time at a peroral dose of 20 mg/kg (time between dose and challenge 120 min); type: functional; details: route oral; summary of the method: as §1
Cavia porcellus [11] = test: Inhibition of Histamine-induced bronchospasm was measured by measuring % prolongation of collapse time of guinea pig at different intervals of time at a peroral dose of 20 mg/kg (time between dose and challenge 15 min); type: functional; details: route oral; summary of the method: as §1

SMILES	IC50 (Cavia porcellus [1]; Cavia porcellus, Trachea)	Intinsic activity (Cavia porcellus [2])	also measured
CC(=O)OC1=C(C(=O)N(C(C)=O)c2ccccc2)c2cc(C#N)ccc2OC1(C)C	1.35 µM	0.95	Prolongation (Cavia porcellus [3]): 5%
C/N=C(\S)C1=C(O)C(C)(C)Oc2ccc(C#N)cc21		0.69	
CC1(C)Oc2ccc(C#N)cc2C(C(=O)Nc2ccccc2)=C1O		0.98	Prolongation (Cavia porcellus [4]): -6%; Prolongation (Cavia porcellus [5]): -14%
CC1(C)Oc2ccc(C#N)cc2C(C)(C(=O)Nc2ccccc2)C1=O (stereo not given)	> 20 µM		
CC1(C)Oc2ccc(C#N)cc2C(N2CCCC2=O)C1O (stereo not given) [CROMAKALIM]		0.89	Prolongation (Cavia porcellus [6]): 174%
CSC(SC)=C1C(=O)C(C)(C)Oc2ccc(C#N)cc21	> 20 µM		
CO/C(=N\c1ccccc1)C1=C(O)C(C)(C)Oc2ccc(C#N)cc21		0.82	Prolongation (Cavia porcellus [7]): 1%
CC1(C)Oc2ccc(C#N)cc2C(/C(S)=N/c2ccccc2)C1O (trans isomer)		0.82	IC50 (Cavia porcellus [1]): 3.4 µM
CC(C)(C)/N=C(\S)C1=C(O)C(C)(C)Oc2ccc(C#N)cc21	4.35 µM	0.93	
C/N=C(\S)C1c2cc(C#N)ccc2OC(C)(C)C1O (cis isomer)	5.92 µM	0.84	
COc1ccc(NC(=O)C2=C(O)C(C)(C)Oc3ccc(C#N)cc32)cc1	1.2 µM	0.94	
C/N=C(/S)C1=CC(C)(C)Oc2ccc(C#N)cc21		0.88	Prolongation (Cavia porcellus [8]): 175%; Prolongation (Cavia porcellus [7]): 12%; Prolongation (Cavia porcellus [3]): 230%; Prolongation (Cavia porcellus [9]): 244%; Prolongation (Cavia porcellus [5]): 9%; Prolongation (Cavia porcellus [10]): 187%
CC(C)(C)/N=C(\S)C1c2cc(C#N)ccc2OC(C)(C)C1O (stereo in doubt; 11b)		0.79	IC50 (Cavia porcellus [1]): 11.1 µM
C/N=C(\S)C1c2cc(C#N)ccc2OC(C)(C)C1O (trans isomer)		0.93	IC50 (Cavia porcellus [1]): 5.6 µM
CC(C)(C)/N=C(\S)C1c2cc(C#N)ccc2OC(C)(C)C1O (stereo in doubt; 11a)	> 20 µM	0.3	
CC1(C)Oc2ccc(C#N)cc2C(/C(S)=N/c2ccc(F)cc2)=C1O		0.88	
COc1ccc(NC(=S)C2=C(O)C(C)(C)Oc3ccc(C#N)cc32)cc1	6.4 µM	0.6	
CC1(C)Oc2ccc(C#N)cc2C(c2nc3ccccc3s2)=C1O	1.36 µM	0.96	Prolongation (Cavia porcellus [3]): -1%
CC1(C)Oc2ccc(C#N)cc2C(F)(C(=O)Nc2ccccc2)C1=O (stereo not given)		0.95	Prolongation (Cavia porcellus [5]): 10%
CC1(C)C=C(C(=O)Nc2ccccc2)c2cc(C#N)ccc2O1	1.14 µM	0.86	Prolongation (Cavia porcellus [3]): 34%
COC1=C(C(=O)Nc2ccccc2)c2cc(C#N)ccc2OC1(C)C	> 20 µM		
CC1(C)Oc2ccc(C#N)cc2C(/C(S)=N/c2ccccc2)=C1O	0.25 µM	0.99	Prolongation (Cavia porcellus [3]): 10%; Prolongation (Cavia porcellus [9]): 14%; Prolongation (Cavia porcellus [11]): 63%
CC1(C)Oc2ccc(C#N)cc2C(/C(S)=N/c2ccccc2)C1O (cis isomer)		0.14	IC50 (Cavia porcellus [1]): > 20 µM
CC(C)(C)/N=C(\S)C1=CC(C)(C)Oc2ccc(C#N)cc21	> 20 µM	0	
